# In ChEMBL document CHEMBL1125137, “Synthesis and structure-activity relationships of N,N'-di-o-tolylguanidine analogues, high-affinity ligands for the haloperidol-sensitive sigma receptor” (J Med Chem, 1990):
# Columns and labels:
# [1] = target: Glutamate [NMDA] receptor; assay: (§1) In vitro inhibitory activity against [3H](+)-MK-801 binding to PCP receptor in guinea pig brain membrane homogenates; format: cell membranes, Cavia porcellus
# How it was run: (§2)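 [3H](+)-MK-801 (97 Ci/mmol) at 1 nM final with guinea pig brain membranes at 150 μg protein/mL. Assay and filtration buffer was 5 mM Tris-HCl pH 7.4. Incubation 4 h at 25 °C. Nonspecific binding measured with 10 μM TCP or MK-801. Bound ligand collected by glass-fiber filtration and counted by scintillation. IC50 taken from displacement curves.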
# [2] = target: Glutamate [NMDA] receptor; assay: In vitro inhibitory activity against [3H]-TCP binding to PCP receptor in guinea pig brain membrane homogenates; format: cell membranes, Cavia porcellus
# How it was run: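 Displacement of 1.8 nM [3H]TCP (100 Ci/mmol) from guinea pig brain membranes (800 μg protein/mL, 50 mM Tris-HCl pH 7.4). Incubation 45 min at room temperature. Nonspecific binding defined by 10 μM PCP. Vacuum filtration on glass-fiber filters, two washes, scintillation counting. IC50 interpolated from semilog displacement curves.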
# [3] = target: Glutamate [NMDA] receptor; assay: as §1; format: cell membranes, Cavia porcellus; how it was run: as §2; remark: listed apart in the source
# [4] = target: sigma receptor (guinea pig); assay: In vitro inhibitory activity against [3H]- (+)-3-PPP binding to sigma receptor in guinea pig brain membrane homogenates
SMILES,IC50 [1],IC50 [2],also measured
N=C(NC12CC3CC(CC(C3)C1)C2)NC12CC3CC(CC(C3)C1)C2,–,> 10 µM,–
CN=C(NC1CCCCC1)NC1CCCCC1,–,> 10 µM,IC50 [3]: > 10 µM
N=C(Nc1ccccc1I)NC1C2CC3CC(C2)CC1C3 (stereo not drawn),> 10 µM,–,–
Cc1ccccc1/N=C(\N)NC1C2CC3CC(C2)CC1C3 (stereo not drawn),> 10 µM,–,–
Cc1ccccc1/N=C(/N)Nc1ccccc1/C=C/c1ccccc1,> 10 µM,–,–
N=C(NC1C[C@H]1c1ccccc1)NC12CC3CC(CC(C3)C1)C2 (stereo partly drawn),> 10 µM,–,–
Cc1ccccc1N/C(N)=N/C1CC[C@@]2(C)C(=CCC3C2CC[C@@]2(C)C3CC[C@@H]2C(C)CCCC(C)C)C1 (stereo partly drawn),> 10 µM,–,–
Cc1ccccc1N=C(N)NC1CCCCC1,10 µM,> 10 µM,–
Cc1ccccc1NC(N)=NC1CC2CCC1(C)C2(C)C (stereo not drawn),5 µM,–,–
NC1=Nc2ccccc2-c2ccccc2N1,> 10 µM,–,–
NC(=Nc1ccccc1I)NC12CC3CC(CC(C3)C1)C2,> 10 µM,–,–
NC1=Nc2cccc3cccc(c23)N1,–,–,IC50 [3]: > 10 µM
NC(=NC1CCCCC1)NC1CCCCC1,–,> 10 µM,–
NC(=Nc1ccccc1-c1ccccc1)Nc1ccccc1-c1ccccc1,> 10 µM,–,–
CNC(=N)NC,–,> 10 µM,–
NC(=Nc1ccccc1-c1ccccc1)Nc1cccc2ccccc12,> 10 µM,–,–
Cc1ccccc1/N=C(\N)NC12CC3CC(C)(CC(C)(C3)C1)C2,2 µM,–,–
CCCCCCCCN=C(NC1CCCCC1)NC1CCCCC1,> 10 µM,–,–
CC12CC3CC(C)(C1)CC(/N=C(\N)Nc1ccccc1I)(C3)C2,4 µM,–,–
NC1=Nc2ccccc2CN1c1ccccc1,–,> 10 µM,–
CC12CC3CC(C)(C1)CC(/N=C(\N)Nc1ccccc1/C=C/c1ccccc1)(C3)C2,> 10 µM,–,–
CC1(C)C2CCC1(C)C(/N=C(\N)Nc1ccccc1I)C2 (stereo not drawn),> 10 µM,–,–

SMILES,IC50 [1],IC50 [2],also measured
N=C(NC1C2CC3CC(C2)CC1C3)NC1C2CC3CC(C2)CC1C3 (stereo not drawn),–,> 10 µM,–
N=C1N(c2ccccc2)CCN1c1ccccc1,> 10 µM,–,–
N=C(Nc1ccccc1/C=C/c1ccccc1)NC1C2CC3CC(C2)CC1C3 (stereo not drawn),> 10 µM,–,–
N=C(NC1CC2CCC1C2)NC1CC2CCC1C2 (stereo not drawn) [listing 1 of 2 here],5 µM,–,–
NC1=NCCN1c1ccccc1,–,> 10 µM,–
CCCCNC(=N)NCCCC,–,49 µM,–
NC(=Nc1ccccc1-c1ccccc1)NC12CC3CC(CC(C3)C1)C2,> 10 µM,–,–
N/C(=N\c1ccccc1[N+](=O)[O-])NC12CC3CC(CC(C3)C1)C2,> 10 µM,–,–
NC(=Nc1ccc(Br)cc1)Nc1ccc(Br)cc1,–,34 µM,–
N=C(NC1CCCCC1)NC12CC3CC(CC(C3)C1)C2,–,> 10 µM,–
CC(=O)[C@H]1CCC2C3CC=C4CC(/N=C(\N)Nc5ccccc5C)CC[C@]4(C)C3CC[C@@]21C (stereo partly drawn),> 10 µM,–,–
N=C(Nc1ccccc1)Nc1ccccc1,–,3.45 µM,–
CC(C)(C)/N=C(\N)Nc1ccccc1I,> 9.6 µM,–,–
Cc1ccccc1/N=C(\N)NC12CC3CC(CC(C3)C1)C2,–,32 µM,–
N=C(N)N(c1ccccc1)c1ccccc1,–,–,IC50 [4]: > 100 µM
N=C(NC1CC2CCC1C2)NC1CC2CCC1C2 (stereo not drawn) [listing 2 of 2 here],> 10 µM,–,–
ONC(=NC1CCCCC1)NC1CCCCC1,–,> 10 µM,–
Cc1ccccc1NC(N)=NC1CC2CCC1C2 (stereo not drawn),> 10 µM,–,IC50 [3]: > 10 µM
N=C(Nc1ccccc1/C=C/c1ccccc1)NC12CC3CC(CC(C3)C1)C2,3.5 µM,–,–
N=C(Nc1ccccc1/C=C/c1c(F)c(F)c(F)c(F)c1F)NC12CC3CC(CC(C3)C1)C2,> 10 µM,–,–
N=C(Nc1ccccc1I)NC1CC2CCC1C2 (stereo not drawn),> 10 µM,–,IC50 [3]: > 10 µM

# Now from value to compound, other results behind:
IC50 [1],IC50 [2],SMILES,also measured
0.134 µM,–,N=C(Nc1cccc2ccccc12)Nc1cccc2ccccc12,–
10.7 µM,7.8 µM,Cc1ccccc1NC(=N)Nc1ccccc1C [DITOLYLGUANIDINE],–
–,6.8 µM,N=C(NCc1ccccc1)NCc1ccccc1,–
> 10 µM,–,Cc1cc(N)ccc1N=C(N)Nc1cccc(O)c1,–
0.168 µM,0.082 µM,CCc1cccc(NC(=N)Nc2cccc(CC)c2)c1,–
–,2.05 µM,Cc1ccccc1N=C(N)Nc1ccccc1I,–
0.498 µM,–,CC(C)c1cccc(NC(=N)Nc2cccc(C(C)C)c2)c1,–
> 10 µM,–,N=C(Nc1ccccc1I)Nc1ccccc1/C=C/c1ccccc1,–
–,> 10 µM,Cc1cc(Br)ccc1N=C(N)Nc1ccc(Br)cc1C,–
–,4.15 µM,N=C(Nc1ccccc1C(F)(F)F)Nc1ccccc1C(F)(F)F,–
–,4.35 µM,Cc1ccccc1/N=C(/N)Nc1ccc(N)cc1C,–
2.11 µM,–,CCCc1cccc(NC(=N)Nc2cccc(CCC)c2)c1,–
0.82 µM,0.358 µM,CCc1ccccc1N=C(N)Nc1ccccc1CC,–
38.3 µM,–,CC(C)(C)c1ccccc1N=C(N)Nc1ccccc1C(C)(C)C,–
–,2.1 µM,Cc1ccccc1NC(N)=Nc1ccccc1[N+](=O)[O-],–
13.3 µM,31 µM,Cc1ccc(N=C(N)Nc2ccc(C)cc2)cc1,–
26.8 µM,–,CC(C)c1ccc(NC(=N)Nc2ccc(C(C)C)cc2)cc1,–
–,37 µM,Cc1cc([N+](=O)[O-])ccc1NC(N)=Nc1cccc(O)c1,–
0.275 µM,–,CC(C)c1ccccc1N=C(N)Nc1ccccc1C(C)C,–
–,4.3 µM,Cc1cc([N+](=O)[O-])ccc1NC(=N)Nc1ccc([N+](=O)[O-])cc1C,–
0.24 µM,0.21 µM,NC(=Nc1ccccc1I)Nc1ccccc1I,–
–,> 100 µM,Cc1cc(N)ccc1NC(=N)Nc1ccc(N)cc1C,–
0.33 µM,0.37 µM,Cc1cccc(NC(=N)Nc2cccc(C)c2)c1,–
–,1.9 µM,Cc1ccccc1/N=C(/N)Nc1c(C)cccc1C,–
–,12 µM,Cc1ccccc1N=C(N)Nc1ccccc1N,–
> 10 µM,–,N=C(Nc1ccccc1CCc1ccccc1)NC12CC3CC(CC(C3)C1)C2,–
–,32 µM,Cc1cccc(C)c1N=C(N)Nc1c(C)cccc1C,–
–,5.7 µM,Cc1ccccc1/N=C(/N)Nc1ccc([N+](=O)[O-])cc1C,–
–,2.5 µM,Cc1ccccc1/N=C(/N)Nc1cccc(O)c1,–
10.3 µM,–,CCc1ccc(NC(=N)Nc2ccc(CC)cc2)cc1,–
